Measurements as given in ChEMBL document CHEMBL4402517, “Rational modification of Mannich base-type derivatives as novel antichagasic compounds: Synthesis, in vitro and in vivo evaluation” (Bioorg Med Chem, 2019).

What was measured:
[1] = Toxicity in BALB/c mouse infected with Trypanosoma cruzi MHOM/Pe/2011/Arequipa;DTU 5 bloodstream trypomastigote assessed as change in serum aspartate aminotransferase level in chronic phase at 20 mg/kg/day, po administered for 5 consecutive days starting from day 70 post infection measured on day 100 post infection relative to control; assay type: organism-based; details: in vivo
How it was run: (§1)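 Female BALB/c mice (10–12 weeks, 14–20 g; groups of three) were infected i.p. with 5 × 10^5 Arequipa bloodstream trypomastigotes. Dosing was oral at 20 mg/kg/day for 5 days, from day 8 pi (acute) or day 70 pi (chronic), as a 2 mg/ml suspension in 5% DMSO/0.5% HPMC; controls received vehicle. Cyclophosphamide 200 mg/kg i.p. was given at day 80 pi. Serum was collected 2 days post-treatment and at necropsy by cardiac puncture and compared with infected untreated controls.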

[2] = Genotoxicity in Salmonella typhimurium TA1535 harboring pSK1002 assessed as survival at 0.016 mg/ml in absence of Sprague-Dawley rat liver S9 fraction metabolic activation by SOS/umu assay relative to control; assay type: toxicity; details: salmonella enterica subsp. enterica serovar typhimurium, read-out: Survival
How it was run: (§2)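 Survival of S. typhimurium TA1535/pSK1002 exposed to a range of compound concentrations with or without S9 mix in 96-well format. Survival percentage measured as the cytotoxicity arm of the SOS/umu test. Concentrations with survival ≥80% are counted as non-cytotoxic.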

[3] = Genotoxicity in Salmonella typhimurium TA1535 harboring pSK1002 assessed as umu gene induction at 1 mg/ml in presence of Sprague-Dawley rat liver S9 fraction metabolic activation by SOS/umu assay relative to control; assay type: toxicity, subcellular; details: salmonella enterica subsp. enterica serovar typhimurium, read-out: FC
How it was run: (§3)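 umu induction in S. typhimurium TA1535/pSK1002, with or without S9 mix, in 96-well format. β-galactosidase read colorimetrically with ONPG substrate. Output given as relative units and induction factor (IF). The run is valid if positive controls reach IF ≥2. A compound counts as genotoxic at IF ≥2 at a concentration giving ≥80% bacterial survival.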

Trypanosoma cruzi [4] = assay: Antitrypanosomal activity against Trypanosoma cruzi MHOM/Pe/2011/Arequipa;DTU 5 bloodstream trypomastigotes infected in BALB/c mouse assessed as decrease in splenomegaly in chronic phase at 20 mg/kg/day, po administered for 5 consecutive days starting from day 70 post infection relative to untreated control; assay type: functional; design: scale not given: the % may be the effect or the level left
How it was run: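 Female BALB/c mice (three per group) were infected i.p. with 5 × 10^5 Arequipa trypomastigotes and dosed orally at 20 mg/kg/day for 5 days in 5% DMSO/0.5% HPMC. Controls were uninfected and vehicle-only groups. At the end of the experiment spleens were weighed and expressed as % of body weight.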

[5] = Genotoxicity in Salmonella typhimurium TA1535 harboring pSK1002 assessed as survival at 0.004 mg/ml in absence of Sprague-Dawley rat liver S9 fraction metabolic activation by SOS/umu assay relative to control; assay type: toxicity; details: salmonella enterica subsp. enterica serovar typhimurium, read-out: Survival; how it was run: as §2
[6] = Genotoxicity in Salmonella typhimurium TA1535 harboring pSK1002 assessed as survival at 0.063 mg/ml in absence of Sprague-Dawley rat liver S9 fraction metabolic activation by SOS/umu assay relative to control; assay type: toxicity; details: salmonella enterica subsp. enterica serovar typhimurium, read-out: Survival; how it was run: as §2
[7] = Genotoxicity in Salmonella typhimurium TA1535 harboring pSK1002 assessed as survival at 0.031 mg/ml in absence of Sprague-Dawley rat liver S9 fraction metabolic activation by SOS/umu assay relative to control; assay type: toxicity; details: salmonella enterica subsp. enterica serovar typhimurium, read-out: Survival; how it was run: as §2
[8] = Genotoxicity in Salmonella typhimurium TA1535 harboring pSK1002 assessed as survival at 0.063 mg/ml in presence of Sprague-Dawley rat liver S9 fraction metabolic activation by SOS/umu assay relative to control; assay type: toxicity, subcellular; details: salmonella enterica subsp. enterica serovar typhimurium, read-out: Survival; how it was run: as §2
Trypanosoma cruzi [9] = assay: Trypanocidal activity against Trypanosoma cruzi trypomastigote form infected in African green monkey Vero cells assessed as ratio of infected cells at 50 uM measured after 72 hrs by Giemsa staining based assay relative to control; assay type: functional
How it was run: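 Vero cells (1 × 10^4/well, on coverslips) were infected with trypomastigotes at MOI 10:1 for 24 h and washed three times with PBS. They were treated at 3.1, 6.25, 12.5, 25 and 50 µM for 72 h at 37 °C in 5% CO2. Infected cells were counted after Giemsa staining. Triplicates, two separate determinations.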

[10] = Inhibition of Trypanosoma cruzi MHOM/Pe/2011/Arequipa;DTU 5 epimastigote Fe-SOD
How it was run: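 Fe-SOD excreted by exponentially growing T. cruzi Arequipa epimastigotes cultured in supplemented MTL at 28 °C. Protein quantified by Bradford. SOD activity measured by the Beyer–Fridovich method. IC50 from inhibition curves by nonlinear regression. Mean of three independent determinations ± standard deviation.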

[11] = (§4) Toxicity in BALB/c mouse infected with Trypanosoma cruzi MHOM/Pe/2011/Arequipa;DTU 5 bloodstream trypomastigote assessed as decrease in serum uric acid level in acute phase at 20 mg/kg/day, po administered for 5 consecutive days starting from day 8 post infection and measured on day 100 post infection by biochemical analysis relative to control; assay type: organism-based; design: scale not given: the % may be the effect or the level left; details: in vivo; how it was run: as §1
[12] = Toxicity in BALB/c mouse infected with Trypanosoma cruzi MHOM/Pe/2011/Arequipa;DTU 5 bloodstream trypomastigote assessed as decrease in serum aspartate aminotransferase level in chronic phase at 20 mg/kg/day, po administered for 5 consecutive days starting from day 70 post infection and measured at day 76 post infection relative to control; assay type: organism-based; design: scale not given: the % may be the effect or the level left; details: in vivo; how it was run: as §1
[13] = Genotoxicity in Salmonella typhimurium TA1535 harboring pSK1002 assessed as survival at 0.125 mg/ml in presence of Sprague-Dawley rat liver S9 fraction metabolic activation by SOS/umu assay relative to control; assay type: toxicity, subcellular; details: salmonella enterica subsp. enterica serovar typhimurium, read-out: Survival; how it was run: as §2
[14] = as §4, with “alkaline phosphatase” for “uric acid”; assay type: organism-based; design: scale not given: the % may be the effect or the level left; details: in vivo; how it was run: as §1
[15] = Genotoxicity in Salmonella typhimurium TA1535 harboring pSK1002 assessed as umu gene induction at 1 mg/ml in absence of Sprague-Dawley rat liver S9 fraction metabolic activation by SOS/umu assay relative to control; assay type: toxicity; details: salmonella enterica subsp. enterica serovar typhimurium, read-out: FC; how it was run: as §3
[16] = Genotoxicity in Salmonella typhimurium TA1535 harboring pSK1002 assessed as survival at 0.004 mg/ml in presence of Sprague-Dawley rat liver S9 fraction metabolic activation by SOS/umu assay relative to control; assay type: toxicity, subcellular; details: salmonella enterica subsp. enterica serovar typhimurium, read-out: Survival; how it was run: as §2
[17] = Genotoxicity in Salmonella typhimurium TA1535 harboring pSK1002 assessed as umu gene induction at 0.5 mg/ml in presence of Sprague-Dawley rat liver S9 fraction metabolic activation by SOS/umu assay relative to control; assay type: toxicity, subcellular; details: salmonella enterica subsp. enterica serovar typhimurium, read-out: FC; how it was run: as §3
[18] = Genotoxicity in Salmonella typhimurium TA1535 harboring pSK1002 assessed as umu gene induction at 0.001 mg/ml in presence of Sprague-Dawley rat liver S9 fraction metabolic activation by SOS/umu assay relative to control; assay type: toxicity, subcellular; details: salmonella enterica subsp. enterica serovar typhimurium, read-out: FC; how it was run: as §3
[19] = Genotoxicity in Salmonella typhimurium TA1535 harboring pSK1002 assessed as survival at 0.002 mg/ml in presence of Sprague-Dawley rat liver S9 fraction metabolic activation by SOS/umu assay relative to control; assay type: toxicity, subcellular; details: salmonella enterica subsp. enterica serovar typhimurium, read-out: Survival; how it was run: as §2
[20] = as §4, with “urea” for “uric acid”; assay type: organism-based; design: scale not given: the % may be the effect or the level left; details: in vivo; how it was run: as §1
Trypanosoma cruzi [21] = assay: Trypanocidal activity against Trypanosoma cruzi trypomastigote form infected in African green monkey Vero cells assessed as ratio of infected cells at 25 uM measured after 72 hrs by Giemsa staining based assay relative to control; assay type: functional
How it was run: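 Vero cells in RPMI with 10% heat-inactivated FBS, seeded at 1 × 10^4/well on coverslips for 24 h at 37 °C, 5% CO2. Infected with bloodstream trypomastigotes at MOI 10:1 for 24 h, then washed three times with PBS. Compounds added at 3.1–50 µM for 72 h. Infected cells counted after Giemsa staining. Triplicates, two separate determinations.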

| Structure (SMILES) | Activity [1] [%] | viability at 0.016 mg/ml [2] [%] | fold induction at 1 mg/ml [3] | Activity (Trypanosoma cruzi [4]) [%] | viability at 0.004 mg/ml [5] [%] | viability at 0.063 mg/ml [6] [%] | viability at 0.031 mg/ml [7] [%] | viability at 0.063 mg/ml [8] [%] | Ratio (Trypanosoma cruzi [9]) [%] | IC50 [10] [µM] | Activity [11] | Activity [12] | viability at 0.125 mg/ml [13] [%] | Activity [14] | fold induction at 1 mg/ml [15] | viability at 0.004 mg/ml [16] [%] | fold induction at 0.5 mg/ml [17] | fold induction at 0.001 mg/ml [18] | viability at 0.002 mg/ml [19] [%] | Activity [20] | other results |
| --- | --- | --- | --- | --- | --- | --- | --- | --- | --- | --- | --- | --- | --- | --- | --- | --- | --- | --- | --- | --- | --- |
| O=C(CCN1CCN(c2ccc(C(F)(F)F)cc2)CC1)c1ccc(O)cc1 | > 10 | 127 | 0.37 | 66 | 127 | 117 | 112 | 92.9 | 7 | 4.3 | <= 30% | <= 10% | 138 | <= 30% | 0.16 | 112 | 0.74 | 0.82 | 108 |  |  |
| O=C(CCN1CCN(c2ccc(Cl)cc2)CC1)c1ccc(O)cc1 |  | 130 | 0.38 | 81 | 140 | 125 | 107 | 86.7 |  | 3.9 |  | <= 10% | 113 | <= 10% | 0.12 | 108 | 0.46 | 0.76 | 111 | <= 10% | Ratio (Trypanosoma cruzi [21]): 19% |
| O=C(Cn1ccnc1[N+](=O)[O-])NCc1ccccc1 [BENZNIDAZOLE] | > 10 |  |  |  |  |  |  |  | 18 |  | <= 10% |  |  |  |  |  |  |  |  | <= 20% | Ratio (Trypanosoma cruzi [21]): 18% |
